Laboratory results published in article PMC4984525 (Cancer, 2011).
“Also recorded” adds a separate entry of the source.

How the values were obtained:
HCT15 = HCT15 subcutaneous xenograft, mouse; cited from earlier work
multiple myeloma = conditions: cited from earlier work
[1] = test system: patients with advanced or refractory myeloid leukemias; experiment: Phase 1 dose-escalation: safety, DLT and MTD; assay type: in vivo
tumor cell = conditions: background statement; cited from earlier work
K562 = K562 subcutaneous xenograft, mouse; cited from earlier work
A2780 = A2780 subcutaneous xenograft, mouse; cited from earlier work
HT-29 = HT-29 subcutaneous xenograft, mouse; cited from earlier work
[2] = test system: relapsed or refractory AML or high-grade myelodysplastic syndromes; experiment: Clinical efficacy; assay type: in vivo, human
Summary of the method: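 Open-label, multicentre dose escalation in patients ≥17 y (ECOG 0–2). Test compound given IV over 1 h, on Day 1 (from 2.5 mg/m2) or on Days 1, 3 and 5 (from 0.8 mg/m2/day). Escalation steps were 50%, then 30%. Complete and partial remissions were scored during induction and later cycles; MDS used modified IWG criteria. Hydroxyurea was allowed during days 1–14.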

HCT-116 = HCT-116 subcutaneous xenograft, mouse; cited from earlier work
[3] = test system: Peripheral blood mononuclear cells (PBMCs); experiment: Pharmacodynamics: spindle morphology by confocal imaging; assay type: cell-based, human

For `CON(C)C(=O)N1N=C(c2cc(F)ccc2F)S[C@@]1(CCCN)c1ccccc1` [ARRY-520], which anti-cancer efficacy (HCT15) is on record?
Its anti-cancer efficacy is “demonstrated anti-cancer efficacy”.

And the “activity in xenograft models of multiple myeloma” value (multiple myeloma)?
Its value is “has shown activity”.

What about the “MTD, total dose” value ([1]; Schedule 2 (Days 1, 3 and 5)) of the same compound?
The value was 4.5 mg/m^2.

And the “died within 30 days following discontinuation of ARRY-520, %” value ([1]; all patients)?
The value was 17%.

What about the “died within 30 days following discontinuation of ARRY-520, patients n” value ([1]; all patients) of the same compound?
Its value is 6.

And the “Grades 3 or 4 reversible drug-related myelosuppression, patients” value ([1]; human, in vivo)?
Its value is 33/36.

What about the “adverse events leading to discontinuation, % of patients” value ([1]; human, in vivo) of the same compound?
The value was 8%.

What about the “adverse events leading to discontinuation, patients n” value ([1]; human, in vivo) of the same compound?
The value was 3.

And the “asymptomatic Grade 1 QTc prolongation, % of patients” value ([1]; human, in vivo)?
Its value is 22%.

And the “asymptomatic Grade 1 QTc prolongation, patients n” value ([1]; human, in vivo)?
The value was 8.

What about the “asymptomatic Grade 2 QTc prolongation, % of patients” value ([1]; human, in vivo) of the same compound?
Its value is 3%.

And the “asymptomatic Grade 2 QTc prolongation, patients n” value ([1]; human, in vivo)?
The value was 1.

What about the “drug-related SAE bacteremia, %” value ([1]; human, in vivo) of the same compound?
Its value is 3%.

What about the “drug-related SAE diarrhea, %” value ([1]; human, in vivo) of the same compound?
The value was 3%.

And the “drug-related SAE exfoliative rash, %” value ([1]; human, in vivo)?
Its value is 3%.

And the “drug-related SAE hyperbilirubinemia, %” value ([1]; human, in vivo)?
The value was 3%.

What about the “drug-related SAE neutropenic fever, %” value ([1]; human, in vivo) of the same compound?
Its value is 8%.

What about the “drug-related SAE palmar-plantar erythrodysesthesia, %” value ([1]; human, in vivo) of the same compound?
The value was 6%.

And the “drug-related SAE pancytopenia, %” value ([1]; human, in vivo)?
Its value is 3%.

And the “drug-related SAE stomatitis, %” value ([1]; human, in vivo)?
The value was 3%.

And the “patients with one or more SAEs related to study drug, %” value ([1]; human, in vivo)?
Its value is 28%.

And the “Dose-limiting toxicities (DLT)” value ([1]; in vivo)?
Its value is “mucositis, exfoliative rash, hand-foot syndrome and hyperbilirubinemia”.

What about the Neurotoxicity ([1]; in vivo) of the same compound?
Its Neurotoxicity is “not observed”.

What about the “other clinically significant ECG changes” value ([1]; in vivo) of the same compound?
Its value is “No other clinically significant ECG changes were observed”.

And the “concentrations inducing mitotic arrest and tumor cell death” value (tumor cell)?
The value was “sub-nanomolar”.

And the anti-cancer efficacy (K562)?
The anti-cancer efficacy was “demonstrated anti-cancer efficacy”.

What about the anti-cancer efficacy (A2780) of the same compound?
The anti-cancer efficacy was “demonstrated anti-cancer efficacy”.

What about the anti-cancer efficacy (HT-29) of the same compound?
Its anti-cancer efficacy is “demonstrated anti-cancer efficacy”.

And the “partial response, %” value ([2]; 34 patients with efficacy data)?
Its value is 3%.

What about the “partial response, patients n” value ([2]; 34 patients with efficacy data) of the same compound?
The value was 1.

And the complete remissions ([2]; heavily pretreated relapsed/refractory AML or MDS)?
Its complete remissions is “did not observe complete remissions”.

And the anti-cancer efficacy (HCT-116)?
Its anti-cancer efficacy is “demonstrated anti-cancer efficacy”.

And the “Aberrant spindles (with misaligned DNA) in PBMCs” value ([3]; Cycle 1, Day 5, patients dosed at 1.2 mg/m^2/day (after 3 doses))?
The value was “observed in some PBMCs; also recorded: Aberrant spindles are observed; also recorded: abnormal spindles were observed”.

And the “Monopolar spindles in blood mononuclear cells” value ([3]; DAPI nucleic acid stain and anti-tubulin antibodies)?
Its value is “Monopolar spindles were observed”.
